Laboratory results published in ChEMBL document CHEMBL1681705, “Optimisation of ITK inhibitors through successive iterative design cycles” (Bioorg Med Chem Lett, 2011).

How the values were obtained:
[1] = target: T1, Interleukin-1 receptor-associated kinase 4 (Homo sapiens) (UniProt Q9NWZ3); experiment: Inhibition of IRAK4 at 1 uM
T1 sequence (whole entry): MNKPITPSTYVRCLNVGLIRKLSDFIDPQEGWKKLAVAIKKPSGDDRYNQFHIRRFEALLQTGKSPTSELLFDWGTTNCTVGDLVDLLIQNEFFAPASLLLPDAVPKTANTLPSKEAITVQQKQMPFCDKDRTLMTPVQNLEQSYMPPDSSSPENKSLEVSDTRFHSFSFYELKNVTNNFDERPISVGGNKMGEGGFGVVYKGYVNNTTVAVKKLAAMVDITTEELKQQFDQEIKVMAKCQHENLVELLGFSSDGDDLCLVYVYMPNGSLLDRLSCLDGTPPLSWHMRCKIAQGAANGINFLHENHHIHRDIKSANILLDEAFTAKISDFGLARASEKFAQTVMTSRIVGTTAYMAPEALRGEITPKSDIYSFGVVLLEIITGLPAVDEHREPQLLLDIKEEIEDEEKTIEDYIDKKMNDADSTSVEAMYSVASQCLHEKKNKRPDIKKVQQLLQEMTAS
Procedure, shortened: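 Single-point profiling in a panel of 108 kinases. Each selected inhibitor was tested at two concentrations, 0.1 and 1.0 micromolar. Values are reported as inhibition at each concentration.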

[2] = target: Mitogen-activated protein kinase 11 (Homo sapiens) (UniProt Q15759); experiment: Inhibition of SAPK2b at 1 uM
cells = conditions: Homo sapiens, T-cell
[3] = target: Mitogen-activated protein kinase 9 (Homo sapiens) (UniProt P45984); experiment: Inhibition of JNK2a2 at 1 uM; conditions: values are per cent of control
[4] = target: Tyrosine-protein kinase Fgr (Homo sapiens) (UniProt P09769); experiment: Inhibition of Fgr at 1 uM; values are per cent of control
[5] = target: Tyrosine-protein kinase HCK (Homo sapiens) (UniProt P08631); experiment: Inhibition of Hck at 1 uM; values are per cent of control
[6] = target: Insulin receptor (Homo sapiens) (UniProt P06213); experiment: Inhibition of IR at 0.1 uM; values are per cent of control
Sequence of Insulin receptor (Homo sapiens) (P06213 28-758 limits assumed): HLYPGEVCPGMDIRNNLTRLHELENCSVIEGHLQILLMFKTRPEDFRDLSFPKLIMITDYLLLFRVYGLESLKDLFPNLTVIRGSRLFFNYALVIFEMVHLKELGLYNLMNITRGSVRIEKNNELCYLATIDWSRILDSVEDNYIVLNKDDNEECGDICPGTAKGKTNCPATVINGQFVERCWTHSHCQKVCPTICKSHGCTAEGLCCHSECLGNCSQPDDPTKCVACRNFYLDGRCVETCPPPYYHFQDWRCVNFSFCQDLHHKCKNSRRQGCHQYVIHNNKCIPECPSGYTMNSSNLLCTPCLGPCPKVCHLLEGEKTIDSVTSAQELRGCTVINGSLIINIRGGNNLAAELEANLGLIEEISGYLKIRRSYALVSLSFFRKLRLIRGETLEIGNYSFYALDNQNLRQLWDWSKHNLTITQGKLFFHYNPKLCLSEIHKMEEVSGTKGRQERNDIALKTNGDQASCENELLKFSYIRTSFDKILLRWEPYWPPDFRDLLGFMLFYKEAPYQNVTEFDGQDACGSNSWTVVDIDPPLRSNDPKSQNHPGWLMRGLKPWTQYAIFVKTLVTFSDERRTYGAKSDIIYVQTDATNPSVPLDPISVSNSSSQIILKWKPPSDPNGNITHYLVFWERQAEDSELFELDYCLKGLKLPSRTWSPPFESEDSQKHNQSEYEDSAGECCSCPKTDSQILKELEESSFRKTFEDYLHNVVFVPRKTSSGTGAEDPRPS
Sequence of Insulin receptor (Homo sapiens) (P06213 763-1382 limits assumed): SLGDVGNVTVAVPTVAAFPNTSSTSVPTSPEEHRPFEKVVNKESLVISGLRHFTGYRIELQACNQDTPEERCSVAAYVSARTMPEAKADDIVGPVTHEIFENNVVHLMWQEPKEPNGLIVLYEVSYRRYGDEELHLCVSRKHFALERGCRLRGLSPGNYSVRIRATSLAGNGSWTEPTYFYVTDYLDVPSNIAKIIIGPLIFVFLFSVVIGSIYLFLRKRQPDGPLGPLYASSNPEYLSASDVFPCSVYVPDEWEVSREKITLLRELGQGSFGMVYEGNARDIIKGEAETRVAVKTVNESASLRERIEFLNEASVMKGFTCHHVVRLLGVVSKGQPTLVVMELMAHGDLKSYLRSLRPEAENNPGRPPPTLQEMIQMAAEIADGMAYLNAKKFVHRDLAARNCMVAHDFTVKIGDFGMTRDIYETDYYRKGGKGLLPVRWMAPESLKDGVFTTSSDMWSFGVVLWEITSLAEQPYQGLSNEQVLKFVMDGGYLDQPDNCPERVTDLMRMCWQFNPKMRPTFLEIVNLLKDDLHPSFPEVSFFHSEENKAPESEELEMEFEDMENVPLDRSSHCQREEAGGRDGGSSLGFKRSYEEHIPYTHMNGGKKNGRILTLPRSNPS

[7] = target: Protein-tyrosine kinase 2-beta (Homo sapiens) (UniProt Q14289); experiment: Inhibition of Pyk2 at 1 uM; values are per cent of control
[8] = target: Tyrosine-protein kinase BTK (Homo sapiens) (UniProt Q06187); experiment: Inhibition of BTK at 0.1 uM; values are per cent of control
[9] = target: Hepatocyte growth factor receptor (Homo sapiens) (UniProt P08581); experiment: Inhibition of Met at 0.1 uM; values are per cent of control
[10] = target: Tyrosine-protein kinase Yes (Homo sapiens) (UniProt P07947); experiment: Inhibition of Yes at 0.1 uM; values are per cent of control
[11] = target: Mast/stem cell growth factor receptor Kit (Homo sapiens) (UniProt P10721); experiment: Inhibition of c-Kit at 1 uM; values are per cent of control
[12] = target: Ephrin type-A receptor 2 (Homo sapiens) (UniProt P29317); experiment: Inhibition of EphA2 at 1 uM; values are per cent of control
Sequence of Ephrin type-A receptor 2 (Homo sapiens) (P29317 whole entry): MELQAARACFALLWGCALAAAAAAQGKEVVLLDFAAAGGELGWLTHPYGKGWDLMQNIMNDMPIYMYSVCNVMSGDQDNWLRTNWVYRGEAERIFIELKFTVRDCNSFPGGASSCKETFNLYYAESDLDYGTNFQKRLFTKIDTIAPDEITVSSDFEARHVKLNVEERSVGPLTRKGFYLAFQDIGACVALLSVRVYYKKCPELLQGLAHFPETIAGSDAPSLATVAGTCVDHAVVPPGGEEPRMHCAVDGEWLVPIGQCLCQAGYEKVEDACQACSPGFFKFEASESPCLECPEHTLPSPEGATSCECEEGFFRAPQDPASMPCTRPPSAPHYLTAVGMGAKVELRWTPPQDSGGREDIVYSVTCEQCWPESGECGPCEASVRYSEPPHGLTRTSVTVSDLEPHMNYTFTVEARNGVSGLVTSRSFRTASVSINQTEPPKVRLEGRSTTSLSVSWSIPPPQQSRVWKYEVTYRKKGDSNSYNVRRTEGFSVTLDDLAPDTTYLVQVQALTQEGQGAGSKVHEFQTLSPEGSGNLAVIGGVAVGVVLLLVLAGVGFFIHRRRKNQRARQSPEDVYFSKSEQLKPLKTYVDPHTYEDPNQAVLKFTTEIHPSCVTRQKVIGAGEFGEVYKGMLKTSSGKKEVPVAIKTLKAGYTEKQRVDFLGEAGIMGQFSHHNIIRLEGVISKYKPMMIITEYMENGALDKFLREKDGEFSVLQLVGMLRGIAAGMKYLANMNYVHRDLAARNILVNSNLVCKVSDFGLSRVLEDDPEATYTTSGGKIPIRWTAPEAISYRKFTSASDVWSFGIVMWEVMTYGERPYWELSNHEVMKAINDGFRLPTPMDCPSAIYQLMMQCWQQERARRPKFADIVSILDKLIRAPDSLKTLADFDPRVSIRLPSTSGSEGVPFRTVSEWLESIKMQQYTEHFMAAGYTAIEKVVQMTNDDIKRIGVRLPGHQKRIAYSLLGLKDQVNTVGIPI

[13] = target: Ephrin type-A receptor 7 (Homo sapiens) (UniProt Q15375); experiment: Inhibition of EphA7 at 1 uM; values are per cent of control
[14] = target: Fibroblast growth factor receptor 3 (Homo sapiens) (UniProt P22607); experiment: Inhibition of FGFR3 at 1 uM; values are per cent of control
Sequence of Fibroblast growth factor receptor 3 (Homo sapiens) (P22607 23-806 limits assumed): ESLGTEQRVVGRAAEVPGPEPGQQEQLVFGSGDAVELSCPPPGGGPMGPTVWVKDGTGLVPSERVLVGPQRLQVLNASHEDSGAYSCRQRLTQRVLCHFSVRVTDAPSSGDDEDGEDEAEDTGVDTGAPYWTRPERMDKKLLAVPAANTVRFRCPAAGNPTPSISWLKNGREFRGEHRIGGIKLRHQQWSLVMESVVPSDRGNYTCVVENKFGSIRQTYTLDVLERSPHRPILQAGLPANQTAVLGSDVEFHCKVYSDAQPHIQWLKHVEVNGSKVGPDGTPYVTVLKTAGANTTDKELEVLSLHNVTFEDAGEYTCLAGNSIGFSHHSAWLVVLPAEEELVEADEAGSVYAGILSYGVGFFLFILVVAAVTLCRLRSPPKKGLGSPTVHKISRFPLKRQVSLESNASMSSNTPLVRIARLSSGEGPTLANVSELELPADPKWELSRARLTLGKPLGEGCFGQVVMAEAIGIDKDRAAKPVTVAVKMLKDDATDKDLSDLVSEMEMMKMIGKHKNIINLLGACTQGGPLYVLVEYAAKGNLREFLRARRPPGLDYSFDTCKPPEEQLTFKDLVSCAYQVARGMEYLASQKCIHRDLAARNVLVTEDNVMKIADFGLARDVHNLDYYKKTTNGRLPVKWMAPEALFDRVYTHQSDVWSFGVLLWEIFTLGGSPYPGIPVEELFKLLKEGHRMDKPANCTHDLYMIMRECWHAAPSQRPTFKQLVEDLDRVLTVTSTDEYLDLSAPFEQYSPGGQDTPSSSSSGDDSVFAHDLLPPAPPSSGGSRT

[15] = target: Fibroblast growth factor receptor 4 (Homo sapiens) (UniProt P22455); experiment: Inhibition of FGFR4 at 1 uM; values are per cent of control
[16] = target: Receptor-interacting serine/threonine-protein kinase 2 (Homo sapiens) (UniProt O43353); experiment: Inhibition of RIPK2 at 1 uM; values are per cent of control
[17] = target: Serine/threonine-protein kinase 33 (Homo sapiens) (UniProt Q9BYT3); experiment: Inhibition of STK33 at 1 uM; values are per cent of control
[18] = target: Calcium/calmodulin-dependent protein kinase type 1 (Homo sapiens) (UniProt Q14012); experiment: Inhibition of CaMK1 at 0.1 uM; values are per cent of control
[19] = target: Serine/threonine-protein kinase pim-1 (Homo sapiens) (UniProt P11309); experiment: Inhibition of Pim-1 at 0.1 uM; values are per cent of control
Sequence of Serine/threonine-protein kinase pim-1 (Homo sapiens) (P11309 whole entry, looked up): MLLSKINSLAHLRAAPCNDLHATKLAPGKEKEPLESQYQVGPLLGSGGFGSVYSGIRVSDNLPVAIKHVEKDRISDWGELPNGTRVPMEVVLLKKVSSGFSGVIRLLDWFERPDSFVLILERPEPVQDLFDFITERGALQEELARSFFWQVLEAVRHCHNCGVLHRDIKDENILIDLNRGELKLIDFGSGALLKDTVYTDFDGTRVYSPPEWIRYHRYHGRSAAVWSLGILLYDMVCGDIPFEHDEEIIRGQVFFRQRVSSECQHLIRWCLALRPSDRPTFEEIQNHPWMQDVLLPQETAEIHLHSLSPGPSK

[20] = target: Mitogen-activated protein kinase 14 (Homo sapiens) (UniProt Q16539); experiment: Inhibition of SAPK2a at 0.1 uM; values are per cent of control
Sequence of Mitogen-activated protein kinase 14 (Homo sapiens) (Q16539 whole entry): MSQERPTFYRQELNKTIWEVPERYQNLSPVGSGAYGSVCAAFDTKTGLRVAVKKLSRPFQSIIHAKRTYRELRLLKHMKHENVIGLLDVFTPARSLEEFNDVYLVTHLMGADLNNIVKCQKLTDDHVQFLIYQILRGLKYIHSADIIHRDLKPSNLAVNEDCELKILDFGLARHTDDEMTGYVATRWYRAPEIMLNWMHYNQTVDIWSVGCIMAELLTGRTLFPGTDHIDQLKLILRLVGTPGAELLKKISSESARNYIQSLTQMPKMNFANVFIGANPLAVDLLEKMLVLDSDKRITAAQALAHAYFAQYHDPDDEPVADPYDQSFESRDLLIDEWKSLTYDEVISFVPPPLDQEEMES

[21] = target: T2, Cyclin-dependent kinase 5/CDK5 activator 1 (Homo sapiens) (UniProt Q00535+Q15078); experiment: Inhibition of CDK5/p35 at 1 uM; values are per cent of control
T2 sequence (Q00535 whole entry): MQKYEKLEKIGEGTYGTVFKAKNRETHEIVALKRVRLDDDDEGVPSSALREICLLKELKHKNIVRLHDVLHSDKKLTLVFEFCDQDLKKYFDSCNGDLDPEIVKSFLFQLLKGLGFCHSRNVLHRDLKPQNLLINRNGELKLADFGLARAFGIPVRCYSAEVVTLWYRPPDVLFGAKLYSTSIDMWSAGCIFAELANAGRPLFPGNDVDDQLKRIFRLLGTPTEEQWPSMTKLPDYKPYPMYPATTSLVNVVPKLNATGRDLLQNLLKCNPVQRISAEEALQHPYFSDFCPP
T2 sequence (Q15078 99-307 partner limits assumed): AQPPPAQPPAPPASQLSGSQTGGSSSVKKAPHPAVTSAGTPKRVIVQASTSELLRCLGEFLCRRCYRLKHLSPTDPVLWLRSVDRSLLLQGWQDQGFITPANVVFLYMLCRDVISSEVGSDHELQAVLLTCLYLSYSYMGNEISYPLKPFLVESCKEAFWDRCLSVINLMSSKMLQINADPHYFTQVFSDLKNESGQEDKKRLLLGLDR

[22] = target: Glycogen synthase kinase-3 beta (Homo sapiens) (UniProt P49841); experiment: Inhibition of GSK3-beta at 1 uM; values are per cent of control
Sequence of Glycogen synthase kinase-3 beta (Homo sapiens) (P49841 whole entry, looked up): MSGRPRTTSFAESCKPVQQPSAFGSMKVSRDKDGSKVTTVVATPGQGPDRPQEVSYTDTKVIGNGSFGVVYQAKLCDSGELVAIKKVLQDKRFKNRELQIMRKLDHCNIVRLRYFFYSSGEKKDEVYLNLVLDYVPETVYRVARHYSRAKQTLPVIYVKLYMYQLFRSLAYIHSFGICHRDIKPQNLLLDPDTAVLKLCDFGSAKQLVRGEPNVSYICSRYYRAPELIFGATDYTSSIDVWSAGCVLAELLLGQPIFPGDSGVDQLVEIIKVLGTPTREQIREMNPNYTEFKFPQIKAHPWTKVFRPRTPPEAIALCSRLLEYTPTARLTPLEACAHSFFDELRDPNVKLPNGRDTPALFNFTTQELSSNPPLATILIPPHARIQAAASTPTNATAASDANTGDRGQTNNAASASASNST

[23] = target: T2, Cyclin-dependent kinase 5/CDK5 activator 1 (Homo sapiens); experiment: Inhibition of CDK5/p35 at 0.1 uM; values are per cent of control
[24] = target: Protein kinase C alpha type (Homo sapiens) (UniProt P17252); experiment: Inhibition of PKCalpha at 0.1 uM; values are per cent of control
[25] = target: Platelet-derived growth factor receptor beta (Homo sapiens) (UniProt P09619); experiment: Inhibition of PDGFRbeta at 0.1 uM; values are per cent of control
[26] = target: Cyclin-dependent kinase 7/ cyclin H (Homo sapiens) (UniProt P51946+P50613); experiment: Inhibition of CDK7/cyclin H/MAT1 at 1 uM; values are per cent of control

Row | Structure (SMILES) | inhibition [1] [%] | inhibition [2] [%] | IC50 (cells) [nM] | residual activity [3] [%] | residual activity [4] [%] | residual activity [5] [%] | residual activity [6] [%] | residual activity [7] [%] | residual activity [8] [%] | residual activity [9] [%] | residual activity [10] [%] | residual activity [11] [%] | residual activity [12] [%] | residual activity [13] [%] | residual activity [14] [%] | residual activity [15] [%] | residual activity [16] [%] | residual activity [17] [%] | residual activity [18] [%] | residual activity [19] [%] | other results
1 | Cc1ccc2cc(-c3n[nH]c4ccc(NC5CCNC5)cc34)[nH]c2c1 (centres undefined) | 0 | 91 | 20 | 87 | -1 | 0 | 93 | 8 | 69 | 44 | 2 | 69 | 13 | 16 | 1 | 6 | 53 | 6 | 36 | 100 | residual activity [20]: 105%; residual activity [21]: 2%; residual activity [22]: 69%; residual activity [23]: 19%; residual activity [24]: 85%; residual activity [25]: 85%; residual activity [26]: 10%
2 | Cc1ccc2cc(-c3n[nH]c4ccc(NC5CCN(Cc6ccccc6)CC5)cc34)[nH]c2c1 | 3 | 86 | 500 | 88 | 0 | 7 | 93 | 10 | 38 | 78 | -2 | 122 | 7 | 16 | -3 | 10 | 78 | 4 | 89 | 106 | residual activity [20]: 89%; residual activity [21]: 0%; residual activity [22]: 95%; residual activity [23]: 20%; residual activity [24]: 77%; residual activity [25]: 82%; residual activity [26]: 28%
